MrgX1 allo act: allosterically activates human MrgX1 receptor signaling. hit rate 0.63% among 310,000. MrgX1-HEK293, Fluo-4 calcium flux, FDSS; hits give high values. B-score at 10 µM. Q96LB2. AID 588675;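 active means plate-corrected calcium response at least 3 library SD above typical, normal starting fluorescence, not activating the receptor alone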;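 further: compound read alongside a low EC10 to EC30 dose of BAM8-22 agonist; peak minus trough fluorescence over baseline measured at the second addition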
Target sequence (Q96LB2 whole entry, looked up): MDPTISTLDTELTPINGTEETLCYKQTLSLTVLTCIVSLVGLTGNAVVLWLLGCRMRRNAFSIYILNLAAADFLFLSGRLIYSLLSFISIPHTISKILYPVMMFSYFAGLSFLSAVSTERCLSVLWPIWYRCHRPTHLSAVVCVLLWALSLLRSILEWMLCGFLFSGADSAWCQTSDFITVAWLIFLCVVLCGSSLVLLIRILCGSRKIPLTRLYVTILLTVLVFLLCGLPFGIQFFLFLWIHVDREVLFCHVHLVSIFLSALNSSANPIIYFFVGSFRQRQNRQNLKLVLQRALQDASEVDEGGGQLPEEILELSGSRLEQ
RGS4 block: human RGS4 inhibition; P49798; HEK293 M3R/RGS4 inducible, Fluo-4 calcium flux; hits give high values; triggered by carbachol at its EC20; B-score at 10 µM; hit rate 0.45% among 310,000; AID 463165;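 active means B-score, a plate-corrected calcium signal, over three deviations above library mean, with baseline fluorescence within five deviations of library mean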;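 further: RGS4 expression induced by doxycycline in cells with stable M3 receptor; B-score is computed from the integrated fluorescence ratio over baseline after carbachol; higher B-score means a larger calcium signal and so more RGS4 inhibition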
Target sequence (P49798 whole entry, looked up): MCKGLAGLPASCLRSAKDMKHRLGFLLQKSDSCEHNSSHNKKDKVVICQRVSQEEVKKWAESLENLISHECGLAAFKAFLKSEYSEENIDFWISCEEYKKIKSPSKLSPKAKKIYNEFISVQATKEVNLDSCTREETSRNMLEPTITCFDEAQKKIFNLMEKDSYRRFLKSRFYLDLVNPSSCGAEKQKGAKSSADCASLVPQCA
RGS4 pot: RGS4 potentiation or activation. HEK293 M3R/inducible RGS4, carbachol calcium flux Fluo4; hits give low values. B-score at 10 µM. hit rate 0.92% among 310,000;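 active means B-score of the integrated calcium signal more than 4 SD below the library mean, with starting fluorescence not abnormally high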;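 further: negative B-score means reduced calcium response which marks RGS4 activation or potentiation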
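Detection: kinetic calcium fluorescence imaging with Fluo4-AM dye, 2 µM / Material: HEK293 cells with stable M3R and inducible RGS4 / Schedule: recording 10 s baseline at 1 Hz, 100 s post-agonist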
MrgX1 ag: agonists of human MrgX1 receptor. MrgX1-HEK293 cells, Fluo-4 calcium fluorescence, agonist mode; hits give high values. B-score at 10 µM. hit rate 0.44% among 310,000. AID 588627;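 active means calcium response B-score plate-corrected fluorescence ratio at least 3 library SD, with starting fluorescence B-score inside 5 SD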
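Material – MrgX1-expressing HEK293 cells · Input – 15,000 cells seeded per well · Dosing – compound as first of three additions · Times – overnight seeding, then 1 h dark dye loading · Measured by – kinetic Fluo-4 NW fluorescence of intracellular calcium · Read-out – B-scored fluorescence response ratio · Benchmarks – positive and negative control wells on each plate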
MrgX1 antagonist: human MrgX1 receptor antagonism, primary screen | hit rate 1.3% among 310,000 | MRGX1-HEK293 calcium flux, Fluo-4, BAM8-22 antagonism; hits give low values | B-score at 10 µM | Q96LB2;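 active means calcium-response B-score plate-corrected more than 3 library SD below zero, starting fluorescence within 5 deviations, no agonist response on first addition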;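 further: peak minus trough fluorescence over baseline after final BAM8-22 challenge near maximal dose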
RGS4 block valid: RGS4 inhibitor validation; shares compounds with RGS4 block; HEK293 M3R/RGS4, carbachol calcium Fluo-4 fluorescence; carbachol added at its EC20; 0 = buffer wells, 100 = carbachol control; calcium response, % at 10 µM; hit rate 65% among 1,700;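 active means duplicate-averaged calcium response above the buffer-only control mean plus 5 SD of those controls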;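 further: integrated fluorescence ratio F max minus min over baseline F0; higher response in RGS4-induced cells means RGS4 inhibition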
RGS4 uninduced: non-induced cell nonspecific activity of RGS4 inhibitors. hit rate 20% among 1,900. HEK293 M3R non-induced, carbachol calcium Fluo-4; submaximal (EC20) carbachol stimulus; buffer wells 0%, carbachol control wells 100%. AID 493000. shares compounds with RGS4 block. activity (percent), % at 10 µM; call rule not given here;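 further: RGS4 induction absent so cells express M3R without RGS4; higher means more calcium signal and flags a non-specific hit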
M3R basal Ca ctr: second RGS4 inhibitor counter-screen in uninduced cells lacking carbachol; shares compounds with RGS4 block; HEK293 M3R/RGS4 non-induced, Fluo-4 calcium, no carbachol; normalised: buffer wells 0%, carbachol wells 100%; calcium response (agonist-mode artifact), % at 10 µM; hit rate 22% among 1,900;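 active means duplicate-averaged calcium rise in uninduced cells above buffer wells' mean plus 5 SD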
The depositor's hits bear a star; i = inactive; nt = no result given. Most compounds without a hit are left out; they make up all but 3.5% or so of the library.

SMILES | MrgX1 allo act | RGS4 block | RGS4 pot | MrgX1 ag | MrgX1 antagonist | RGS4 block valid | RGS4 uninduced | M3R basal Ca ctr
Cc1ccccc1N=C1NC(=O)/C(=C/c2cccnc2)S1 | i | i | i | i | i | nt | 46%* | i
Cc1ccc(SC(CC(=O)c2ccc(F)cc2)C(=O)O)cc1 (centres undefined) | i | i | i | i | i | nt | i | i
N#Cc1ccc(C2=NC(C(F)(F)F)(C(F)(F)F)c3c(n(Cc4ccco4)c(=O)[nH]c3=O)N2)cc1 | i | 6.1* | i | 37* | i | 13%* | i | 16%*
O=C(OC1CCCCC1=O)c1cccc(S(=O)(=O)N2CCCCC2)c1 (centres undefined) | i | i | i | i | i | nt | nt | nt
Cc1cc(C)cc(-n2c3nc4ccccc4nc3c3c(=O)n(Cc4ccco4)cnc32)c1 | i | 5.9* | i | i | i | 12%* | i | 15%*
Cc1nc2c(C(=O)N3CCN(C)CC3)cnn2c(C)c1Cc1ccc(Cl)cc1 | i | i | i | i | i | nt | nt | nt
COc1ccc(S(=O)(=O)NCCC(=O)NCc2ccc(F)cc2)cc1 | i | i | i | i | i | nt | i | i
COc1ccc(NC(=O)c2nc[nH]c2C(=O)N[C@H](C)c2ccccc2)cc1 | i | 7.6* | i | i | i | 18%* | i | i
O=C(c1ccco1)N(Cc1ccc([N+](=O)[O-])cc1)c1ccc(Cl)cc1 | i | i | i | i | i | nt | nt | nt
Nc1c(C(=O)c2ccccc2)sc2c1c(=O)[nH]c(=O)n2-c1ccccc1 | i | i | i | i | i | nt | 38%* | i
Cc1ccc2[nH]c3c(c2c1)CCC3=O | i | i | i | i | i | nt | nt | nt
O=C(/C=C/c1ccccn1)c1cc(Cl)cc(Cl)c1O | i | 15* | i | i | i | 26%* | 64%* | i
O=C(NN=C1CCCC1)c1[nH]c2ccc(Cl)cc2c1-c1ccccc1 | i | 11* | i | i | i | 50%* | i | i
O=C(C1CCC(Cn2c(=O)[nH]c3ccccc3c2=O)CC1)N1CCN(c2ccccc2)CC1 (centres undefined) | i | i | i | i | i | nt | i | i
Cn1c(CN2CCCCC2)nc2cc(NC(=O)c3ccc(Cl)cc3)ccc21 | i | i | i | i | i | nt | nt | nt
OCc1ccc(-c2nn(Cc3ccccc3)c3ccccc23)o1 | i | 5.1* | i | i | i | 6.0%* | i | i
C=CCc1ccc(OCCCCN2CC(C)OC(C)C2)c(OC)c1 (centres undefined) | i | i | i | i | i | nt | nt | nt
O=C(NN1CCOCC1)c1ccc(Br)cc1 | i | i | i | i | i | nt | nt | nt
COC(=O)c1ccc(N2NC(=O)/C(=C/c3cc(OC)c(OC)c(OC)c3)C2=O)cc1 | i | 4.9* | i | i | i | 14%* | i | i
Cc1ccc(C(CNS(=O)(=O)c2ccc(C)cc2)N2CCN(C)CC2)cc1 (centres undefined) | i | i | i | i | i | nt | nt | nt
O=C(CCNS(=O)(=O)c1ccccc1)OCC(=O)c1ccc(Br)cc1 | i | i | i | i | i | nt | nt | nt
CCOC(=O)CNc1nnc(SCC(=O)OCC)[nH]c1=O | i | i | i | i | i | nt | i | i
Cc1cc(=O)oc2cc(Oc3ccc([N+](=O)[O-])cc3[N+](=O)[O-])ccc12 | i | i | i | i | i | nt | nt | nt
COc1ccc(/C=N/NC(=O)CCC(=O)Nc2ccccc2)cc1OC | i | i | i | i | i | nt | nt | nt
Brc1ccc(-c2ccc(/C=N/Nc3nc(N4CCOCC4)nc(N4CCOCC4)n3)o2)cc1 | i | i | i | i | i | nt | nt | nt
SMILES | MrgX1 allo act | RGS4 block | RGS4 pot | MrgX1 ag | MrgX1 antagonist | RGS4 block valid | RGS4 uninduced | M3R basal Ca ctr
CC(C)Sc1cc(N2CCOCC2)nc(-c2ccc(Cl)cc2)n1 | i | 5.2* | i | i | i | 12%* | 28%* | i
COc1ccc(C(c2c(C)[nH]n(-c3ccccc3)c2=O)c2c(C)[nH]n(-c3ccccc3)c2=O)cc1OC | i | i | i | i | i | nt | i | i
COc1ccc2[nH]c(C(=O)N3CCC(Cc4ccccc4)CC3)cc2c1 | i | i | i | i | i | nt | nt | nt
Cc1sc(C(C2C(=O)CC(C)(C)CC2=O)C2C(=O)CC(C)(C)CC2=O)cc1[N+](=O)[O-] | i | 24* | i | i | i | 90%* | 50%* | 62%*
Cc1ccc(C(C[N+](=O)[O-])Sc2ccc(N)cc2)cc1 (centres undefined) | i | 14* | i | 33* | i | 28%* | i | i
O=C(/C(=C/O)N=Nc1ccccc1)c1ccc(Cl)cc1 | i | 8.7* | i | i | i | 64%* | 78%* | i
C#CCOCCOCCOCCNc1nc(N2CCN(C(=O)CCCCCCCCCCNC(=O)Cn3cc(C[C@@H](C)O)nn3)CC2)nc(N2CCN(C(=O)CCCCCCCCCCNC(=O)[C@@H]([C@H](C)O)n3cc(C)nn3)CC2)n1 | i | nt | nt | i | i | nt | nt | nt
CCOCCCNC(=O)CCc1nnc2n(CCC(C)C)c(=O)c3ccccc3n12 | i | i | i | i | i | nt | nt | nt
COc1cc2c(cc1OC)C(CSc1ccccc1C(=O)O)=NC(C)(C)C2 | i | 5.6* | i | i | i | 9.5%* | i | i
Cc1c(-n2c(-c3ccccc3)nc3ccccc3c2=O)c(=O)n(-c2ccccc2)n1C | i | i | i | i | i | nt | nt | nt
C/C(=N\O)C(=O)Nc1ccccc1 | i | i | i | i | i | nt | nt | nt
COc1ccc(Cl)cc1NC(=O)C(C)OC(=O)c1ccc(NS(=O)(=O)c2ccc3[nH]c(=O)[nH]c3c2)cc1 (centres undefined) | i | 11* | i | i | i | 46%* | i | i
CCc1ccc(C(C(=O)NCc2ccc(OC)cc2)N(CCOC)C(=O)Cc2cccs2)cc1 (centres undefined) | i | i | i | i | i | nt | nt | nt
CN(CC(=O)Nc1cccc(F)c1)C(=O)c1cc(S(=O)(=O)N(C)C)ccc1N1CCCC1 | i | i | i | i | i | nt | nt | nt
Cc1cc(Br)cc(C=Nc2ccc(N3CCOCC3)cc2)c1O | i | 5.8* | i | i | i | 21%* | 40%* | 168%*
CCOC(=O)[C@@H]1[C@H]2COc3ccccc3[C@@H]2N2C(=O)N(c3ccc(C)cc3)C(=O)[C@]12C | i | i | i | i | i | nt | i | i
Cc1noc(C)c1S(=O)(=O)N(C)CC(=O)Nc1ccc(F)cc1 | i | i | i | i | i | nt | nt | nt

High-throughput results as filed in PubChem.
